Experimental data as given in ChEMBL document CHEMBL2016564, “Conformationally restricted novel pyrazole derivatives: synthesis of 1,8-disubstituted 5,5-dimethyl-4,5-dihydro-1H-benzo[g]indazoles as a new class of PDE4 inhibitors” (Bioorg Med Chem Lett, 2012).

How the values were obtained:
[1] = target: T1, 3',5'-cyclic-AMP phosphodiesterase 4B (Homo sapiens, UniProt Q07343); experiment: Inhibition of recombinant His-tagged PDE4B expressed in Sf9 cells using cAMP as substrate at 30 uM preincubated for 15 mins prior substrate addition measured after 1 hr by […]
T1 sequence (Q07343 whole entry): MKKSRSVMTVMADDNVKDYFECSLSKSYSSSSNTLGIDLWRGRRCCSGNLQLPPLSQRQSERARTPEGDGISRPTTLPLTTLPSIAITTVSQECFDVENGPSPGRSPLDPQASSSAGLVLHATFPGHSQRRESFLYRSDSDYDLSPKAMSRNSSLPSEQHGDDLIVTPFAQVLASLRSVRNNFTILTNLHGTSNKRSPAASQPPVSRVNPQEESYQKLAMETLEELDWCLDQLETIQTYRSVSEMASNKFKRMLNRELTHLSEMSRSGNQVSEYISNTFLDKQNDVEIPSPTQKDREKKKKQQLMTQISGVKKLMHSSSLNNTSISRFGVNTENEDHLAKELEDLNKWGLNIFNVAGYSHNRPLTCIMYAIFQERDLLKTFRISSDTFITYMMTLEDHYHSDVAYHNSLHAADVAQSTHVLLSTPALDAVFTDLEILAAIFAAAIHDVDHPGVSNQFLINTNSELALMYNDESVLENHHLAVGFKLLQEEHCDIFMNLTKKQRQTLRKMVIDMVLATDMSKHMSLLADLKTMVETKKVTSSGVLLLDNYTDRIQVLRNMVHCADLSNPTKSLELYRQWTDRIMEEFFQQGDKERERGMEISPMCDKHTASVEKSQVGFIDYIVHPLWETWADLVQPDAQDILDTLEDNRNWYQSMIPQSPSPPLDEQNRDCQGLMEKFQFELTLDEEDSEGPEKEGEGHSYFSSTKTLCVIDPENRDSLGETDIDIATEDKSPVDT
Outline: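 In-house purified PDE4B (10 ng) was preincubated 15 min with compound or DMSO vehicle, followed by 1 h with cAMP substrate. After stop solution, detection reagent was applied for 10 min in the dark and luminescence (RLU) was read. % inhibition was taken against vehicle-control RLU and reported as the average with SD.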

[2] = target: 3',5'-cyclic-AMP phosphodiesterase 4D (Homo sapiens) (UniProt Q08499); experiment: Inhibition of PDE4D using cAMP as substrate at 30 uM preincubated for 15 mins prior substrate addition measured after 1 hr by […]
3',5'-cyclic-AMP phosphodiesterase 4D (Homo sapiens), sequence (Q08499 whole entry): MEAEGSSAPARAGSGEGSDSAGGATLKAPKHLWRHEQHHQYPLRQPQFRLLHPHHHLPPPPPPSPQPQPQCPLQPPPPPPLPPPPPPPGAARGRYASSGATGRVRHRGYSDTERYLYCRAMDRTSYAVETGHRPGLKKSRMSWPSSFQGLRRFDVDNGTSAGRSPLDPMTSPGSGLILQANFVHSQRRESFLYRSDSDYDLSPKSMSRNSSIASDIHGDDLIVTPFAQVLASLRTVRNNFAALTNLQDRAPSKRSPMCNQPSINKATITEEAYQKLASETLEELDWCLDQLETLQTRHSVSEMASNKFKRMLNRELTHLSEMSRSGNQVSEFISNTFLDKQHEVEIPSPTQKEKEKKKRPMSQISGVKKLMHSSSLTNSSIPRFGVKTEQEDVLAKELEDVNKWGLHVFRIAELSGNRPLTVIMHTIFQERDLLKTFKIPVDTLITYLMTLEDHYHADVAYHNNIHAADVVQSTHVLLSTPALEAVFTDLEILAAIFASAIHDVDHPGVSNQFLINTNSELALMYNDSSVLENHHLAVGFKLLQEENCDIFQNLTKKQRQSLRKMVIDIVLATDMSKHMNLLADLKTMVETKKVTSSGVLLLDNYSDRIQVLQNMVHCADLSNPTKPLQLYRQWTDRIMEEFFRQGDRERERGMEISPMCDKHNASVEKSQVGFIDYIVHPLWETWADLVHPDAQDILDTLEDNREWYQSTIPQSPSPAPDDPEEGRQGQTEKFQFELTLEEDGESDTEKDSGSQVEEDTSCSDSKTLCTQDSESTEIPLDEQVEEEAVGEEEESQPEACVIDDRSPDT
Outline: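 Commercially sourced PDE4D (0.5 ng) was preincubated 15 min with compound or DMSO vehicle, then incubated 1 h with cAMP substrate. The reaction was halted with stop solution, and detection reagent was added for 10 min in the dark. Luminescence (RLU) was read, and % inhibition = (vehicle RLU − inhibitor RLU)/vehicle RLU × 100.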

[3] = target: T1, 3',5'-cyclic-AMP phosphodiesterase 4B

inhibition [1] [%]	inhibition [2] [%]	IC50 [3] [µM]	SMILES
68.2	–	–	Cc1ccc(-n2ncc3c2-c2cc([N+](=O)[O-])ccc2C(C)(C)C3)cc1
72.1	55.8	–	CC1(C)Cc2cnn(-c3ccccc3)c2-c2cc([N+](=O)[O-])ccc21
66.8	–	–	CC1(C)Cc2cnn(-c3ccc(F)cc3)c2-c2cc([N+](=O)[O-])ccc21
72.2	65.4	–	CC1(C)Cc2cnn(-c3ccc(F)cc3)c2-c2cc(Br)ccc21

Further lines, the molecule ahead of its results:

SMILES	inhibition [1] [%]	inhibition [2] [%]	IC50 [3] [µM]
Cc1cccc(-n2ncc3c2-c2cc([N+](=O)[O-])ccc2C(C)(C)C3)c1C	72.7	54.9	–
CC(C)n1ncc2c1-c1cc(Br)ccc1C(C)(C)C2	56.8	–	–
Cc1ccc(-n2ncc3c2-c2cc(Br)ccc2C(C)(C)C3)cc1	64.9	–	–
CC1(C)Cc2cnn(-c3ccc(F)cc3)c2-c2cc(NS(=O)(=O)c3ccccc3)ccc21	75.6	–	–
CC1(C)Cc2cnn(-c3ccc(Cl)cc3)c2-c2cc(Br)ccc21	68.1	–	–
CC1(C)Cc2cnn(-c3ccc(F)cc3)c2-c2cc(NS(C)(=O)=O)ccc21	75.1	–	–
CC1(C)Cc2cnn(-c3ccccc3)c2-c2cc(Br)ccc21	76.2	50	4.57
CC1(C)Cc2cnn(-c3ccc(C(F)(F)F)cc3)c2-c2cc(Br)ccc21	42.2	–	–
CC1(C)Cc2cnn(C(C)(C)C)c2-c2cc(Br)ccc21	71.4	41.7	–
CC1(C)Cc2cnn(-c3ccc(Br)cc3)c2-c2cc(Br)ccc21	60.3	–	–
